From ChEMBL document CHEMBL1157421, “Tenacigenin B derivatives reverse P-glycoprotein-mediated multidrug resistance inHepG2/Dox cells” (J Nat Prod, 2008)

Key:
HepG2 [1] = experiment: Cell cycle arrest in human HepG2 cells assessed as accumulation in S phase at 0.2 uM; assay type: functional
Outline: (§1)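 Cells seeded at about 2 × 10^5 per dish and left overnight, then exposed to drug for 48 h. Collected, washed in PBS, fixed in 70% EtOH at -20 °C overnight, treated with RNase A (100 µg/mL) at 37 °C for 30 min, stained with propidium iodide (40 µg/mL final) at room temperature, and phase distribution read by flow cytometry.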

[2] = Cell cycle arrest in multidrug resistant human HepG2/Dox cells assessed as accumulation in G0/G1 phase at 10 uM; assay type: functional, cell-based
Outline: (§2)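 Flow-cytometric cell-cycle profiling. About 2 × 10^5 cells were seeded per dish and left overnight, then exposed to medium with or without drug for 48 h. Cells were fixed in 70% EtOH at -20 °C overnight and treated with RNase A (100 µg/mL, 37 °C, 30 min). They were then stained with propidium iodide (40 µg/mL final) at room temperature for 5-10 min and read on a FACSCalibur.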

[3] = Cell cycle arrest in multidrug resistant human HepG2/Dox cells assessed as accumulation in G2/M phase at 50 uM; assay type: functional, cell-based; outline: as §2
[4] = Cell cycle arrest in multidrug resistant human HepG2/Dox cells assessed as accumulation in S phase at 10 uM; assay type: functional, cell-based; outline: as §2
HepG2 [5] = experiment: Growth inhibition of human HepG2 cells after 72 hrs by SRB assay; assay type: functional, cell-based; details: HepG2, 72 h
Outline: (§3)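 SRB growth assay giving IC50 values from at least three repeat experiments, reported as mean ± SD. HepG2/Dox is a doxorubicin-selected Pgp-overexpressing subline kept in 1.2 µM doxorubicin and grown drug-free for at least 7 days before use. Both lines grown in RPMI 1640 with 10% FBS at 37 °C, 5% CO2.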

[6] = Cell cycle arrest in multidrug resistant human HepG2/Dox cells assessed as accumulation in G2/M phase at 10 uM; assay type: functional, cell-based; outline: as §2
HepG2 [7] = experiment: Cell cycle arrest in human HepG2 cells assessed as accumulation in subG1 phase at 0.2 uM; assay type: functional; outline: as §1
[8] = Cell cycle arrest in multidrug resistant human HepG2/Dox cells assessed as accumulation in G0/G1 phase at 50 uM; assay type: functional, cell-based; outline: as §2
[9] = Cell cycle arrest in multidrug resistant human HepG2/Dox cells assessed as accumulation in subG1 phase at 10 uM; assay type: functional, cell-based; outline: as §2
[10] = Cell cycle arrest in multidrug resistant human HepG2/Dox cells assessed as accumulation in subG1 phase at 1 uM; assay type: functional, cell-based; outline: as §2
[11] = Cell cycle arrest in multidrug resistant human HepG2/Dox cells assessed as accumulation in G0/G1 phase at 1 uM; assay type: functional, cell-based; outline: as §2
[12] = Cell cycle arrest in multidrug resistant human HepG2/Dox cells assessed as accumulation in G2/M phase at 1 uM; assay type: functional, cell-based; outline: as §2
[13] = Growth inhibition of multidrug resistant human HepG2/Dox cells after 72 hrs by SRB assay; assay type: functional, cell-based; outline: as §3
[14] = Cell cycle arrest in multidrug resistant human HepG2/Dox cells assessed as accumulation in S phase at 50 uM; assay type: functional, cell-based; outline: as §2
[15] = Cell cycle arrest in multidrug resistant human HepG2/Dox cells assessed as accumulation in subG1 phase at 50 uM; assay type: functional, cell-based; outline: as §2
HepG2 [16] = experiment: Cell cycle arrest in human HepG2 cells assessed as accumulation in G0/G1 phase at 0.2 uM; assay type: functional; outline: as §1
[17] = Cell cycle arrest in multidrug resistant human HepG2/Dox cells assessed as accumulation in S phase at 1 uM; assay type: functional, cell-based; outline: as §2
HepG2 [18] = experiment: Cell cycle arrest in human HepG2 cells assessed as accumulation in G2/M phase at 0.2 uM; assay type: functional; outline: as §1
HepG2 [19] = experiment: Reversal of P-glycoprotein-mediated drug resistance in human HepG2 cells assessed as increase in sensitivity at 39.2 uM in presence of vinblastine; assay type: cell-based
Outline: (§4)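 Resistance reversal by SRB assay. IC50s of doxorubicin, vinblastine, puromycin or paclitaxel were measured with or without modulator, with modulator alone as negative control and verapamil as positive control. Fold sensitization is the ratio of drug IC50 without modulator to drug IC50 with it. HepG2/Dox cells were kept drug-free for at least 7 days before use. Assays were run at least three times (mean ± SD).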

HepG2 [20] = experiment: Growth inhibition of doxorubicin-sensitive human HepG2 cells at 80 uM; assay type: functional
Outline: (§5)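 SRB growth assay. HepG2 and HepG2/Dox cells were grown in RPMI 1640 with 10% FBS at 37 °C and 5% CO2; resistant cells were kept drug-free for at least 7 days before use. IC50 was taken from the SRB assay, with at least three repeats, reported as mean ± SD.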

HepG2/Dox [21] = experiment: Reversal of P-glycoprotein-mediated multidrug resistance in human HepG2/Dox cells assessed as increase in sensitivity at 19.6 uM in presence of vinblastine; assay type: cell-based; outline: as §4
HepG2/Dox [22] = experiment: Reversal of P-glycoprotein-mediated multidrug resistance in human HepG2/Dox cells assessed as increase in sensitivity at 19.6 uM in presence of doxorubicin; assay type: cell-based; outline: as §4
HepG2/Dox [23] = experiment: Reversal of P-glycoprotein-mediated multidrug resistance in human HepG2/Dox cells assessed as increase in sensitivity at 19.6 uM in presence of paclitaxel; assay type: cell-based; outline: as §4
[24] = Growth inhibition of multidrug resistant human HepG2/Dox cells at 80 uM; assay type: functional; outline: as §5
HepG2 [25] = experiment: Reversal of P-glycoprotein-mediated drug resistance in human HepG2 cells assessed as increase in sensitivity at 39.2 uM in presence of paclitaxel; assay type: cell-based; outline: as §4
HepG2/Dox [26] = experiment: Reversal of P-glycoprotein-mediated multidrug resistance in human HepG2/Dox cells assessed as increase in sensitivity at 39.2 uM in presence of puromycin; assay type: cell-based; outline: as §4
HepG2/Dox [27] = experiment: Reversal of P-glycoprotein-mediated multidrug resistance in human HepG2/Dox cells assessed as increase in sensitivity at 39.2 uM in presence of paclitaxel; assay type: cell-based; outline: as §4
HepG2 [28] = experiment: Reversal of P-glycoprotein-mediated drug resistance in human HepG2 cells assessed as increase in sensitivity at 39.2 uM in presence of doxorubicin; assay type: cell-based; outline: as §4
HepG2 [29] = experiment: Reversal of P-glycoprotein-mediated drug resistance in human HepG2 cells assessed as increase in sensitivity at 39.2 uM in presence of puromycin; assay type: cell-based; outline: as §4
HepG2/Dox [30] = experiment: Reversal of P-glycoprotein-mediated multidrug resistance in human HepG2/Dox cells assessed as increase in sensitivity at 39.2 uM in presence of doxorubicin; assay type: cell-based; outline: as §4
HepG2/Dox [31] = experiment: Reversal of P-glycoprotein-mediated multidrug resistance in human HepG2/Dox cells assessed as increase in sensitivity at 19.6 uM in presence of puromycin; assay type: cell-based; outline: as §4
HepG2/Dox [32] = experiment: Reversal of P-glycoprotein-mediated multidrug resistance in human HepG2/Dox cells assessed as increase in sensitivity at 39.2 uM in presence of vinblastine; assay type: cell-based; outline: as §4

SMILES: COc1cccc2c1C(=O)c1c(O)c3c(c(O)c1C2=O)C[C@@](O)(C(=O)CO)C[C@@H]3O[C@H]1C[C@H](N)[C@H](O)[C@H](C)O1 [DOXORUBICIN]
- Activity (HepG2 [1]): 8.9%
- Activity [2]: 24.8%
- Activity [3]: 73.4%
- Activity [4]: 6.9%
- IC50 (HepG2 [5]): 170 nM
- Activity [6]: 60.8%
- Activity (HepG2 [7]): 0.9%
- Activity [8]: 12%
- Activity [9]: 3.4%
- Activity [10]: 2.4%
- Activity [11]: 51.3%
- Activity [12]: 33.5%
- IC50 [13]: 8600 nM
- Activity [14]: 5.6%
- Activity [15]: 4.9%
- Activity (HepG2 [16]): 4.9%
- Activity [17]: 7.7%
- Activity (HepG2 [18]): 76.6%

SMILES: CC[C@]1(O)C[C@@H]2CN(CCc3c([nH]c4ccccc34)[C@@](C(=O)OC)(c3cc4c(cc3OC)N(C)[C@H]3[C@@](O)(C(=O)OC)[C@H](OC(C)=O)[C@]5(CC)C=CCN6CC[C@]43[C@@H]65)C2)C1 [VINBLASTINE]
- IC50 (HepG2 [5]): 0.26 nM
- IC50 [13]: 260 nM

SMILES: CC(=O)O[C@@H]1[C@@H](OC(=O)c2ccccc2)[C@@H]2[C@@]3(C)CC[C@H](O)C[C@@H]3CC[C@]23O[C@@]32CC[C@@H](C(C)=O)[C@@]12C [11ALPHA-O-BENZOYL-12BETA-O-ACETYLTENACIGENIN B]
- Ratio IC50 (HepG2 [19]): 0.9
- inhibition at 80 µM (HepG2 [20]): 50%
- Ratio IC50 (HepG2/Dox [21]): 13
- Ratio IC50 (HepG2/Dox [22]): 10.1
- Ratio IC50 (HepG2/Dox [23]): 42.4
- inhibition at 80 µM [24]: 50%
- Ratio IC50 (HepG2 [25]): 1
- Ratio IC50 (HepG2/Dox [26]): 15.5
- Ratio IC50 (HepG2/Dox [27]): 326
- Ratio IC50 (HepG2 [28]): 1.2
- Ratio IC50 (HepG2 [29]): 1
- Ratio IC50 (HepG2/Dox [30]): 15.6
- Ratio IC50 (HepG2/Dox [31]): 8.1
- Ratio IC50 (HepG2/Dox [32]): 53.1

SMILES: COc1ccc(C[C@H](N)C(=O)N[C@H]2[C@@H](O)[C@H](n3cnc4c(N(C)C)ncnc43)O[C@@H]2CO)cc1 [PUROMYCIN]
- IC50 (HepG2 [5]): 210 nM
- IC50 [13]: 20200 nM

SMILES: CC(=O)O[C@H]1C(=O)[C@@]2(C)[C@H]([C@H](OC(=O)c3ccccc3)[C@]3(O)C[C@H](OC(=O)[C@H](O)[C@@H](NC(=O)c4ccccc4)c4ccccc4)C(C)=C1C3(C)C)[C@]1(OC(C)=O)CO[C@@H]1C[C@@H]2O [PACLITAXEL]
- IC50 (HepG2 [5]): 5.9 nM
- IC50 [13]: 1400 nM
